Assay results pooled from the literature.
Protocols differ between the studies behind these lines.
Target: Dual specificity protein kinase CLK1 (CLK1, Homo sapiens, UniProt P49759)

O=C(N1CCS(=O)(=O)CC1)N1C[C@H](c2ccc(OC(F)(F)F)cc2)C[C@H](c2nc(C3CC3)no2)C1  remaining binding (cell-free assay; competition with immobilised ligand; 1 µM): 98%
CN1CC(Oc2cnc(C#N)cc2-c2ccn3nc(NC(=O)C4CC4)cc3c2)C1  inhibition (enzyme activity; inhibitor; 1 µM): -3%
COc1cc(-c2cc(-c3ccc(N4CCNCC4)cc3)cnc2C)cc(OC)c1OC  inhibition (enzyme activity; inhibitor; 1 µM): 1%
O=C(Nc1cnn(-c2csc(C(=O)NC3COC3)c2)c1)Nc1ccccc1Cl  remaining activity (enzyme activity; inhibitor; 5 µM): 81%
CC(C)(C)c1nc2c(s1)c1nc(N)ncc1c1ccc(NS(=O)(=O)c3c(F)cccc3F)c(F)c12  remaining activity (enzyme activity; inhibitor; radiometric; 1 µM): 91%
Oc1cccc(-c2nc(N3CCOCC3)c3oc4ncccc4c3n2)c1  remaining signal (cell-free assay; 0.5 µM): 85.2%
CNC(=O)Nc1ccc2c(c1)CC[C@@]21OC(=O)N(CC(=O)N(Cc2ccc(F)cc2)[C@@H](C)C(F)(F)F)C1=O  remaining binding (cell-free assay; competition with immobilised ligand; 1 µM): 69%
COc1cc2ncnc(Nc3ccc(Oc4ccccc4)c(C)c3C)c2cc1OC  inhibition (enzyme activity; inhibitor; 1 µM): 3%
Cc1cc(NC(=O)c2cccc3cc(-c4cccc5[nH]nc(N)c45)ccc23)ccc1F  activity vs control (enzyme activity; inhibitor; 0.1 µM): 97%
CNC(=O)c1ccc(Nc2ncc(C(F)(F)F)c(NCc3nccnc3N(C)S(C)(=O)=O)n2)cc1  remaining binding (cell-free assay; competition with immobilised ligand; 0.1 µM): 23%
CCN(CC)CCNC(=O)c1c(C)[nH]c(/C=C2\C(=O)Nc3ccc(F)cc32)c1C  remaining signal (cell-free assay; 0.5 µM): 23.3%
Cn1cncc1C1=CN(c2ncnc3[nH]cnc23)CCS1  inhibition (enzyme activity; inhibitor; radiometric; 2 µM): 97.3%
N#CCCc1ccc2c(c1)-c1[nH]c3ccc([N+](=O)[O-])cc3c1CC(=O)N2  remaining signal (cell-free assay; 0.5 µM): 99.6%
Nc1ncnc2occ(-c3ccc(NC(=O)Nc4cc(C(F)(F)F)ccc4F)cc3)c12  remaining signal (cell-free assay; inhibitor; 20 µM): 0.65%
CNCc1ccccc1-c1csc([C@H](C)Nc2nc(C)nc3cc(OC)c(OC)cc23)c1  remaining binding (cell-free assay; competition with immobilised ligand; 1 µM): 95%
COc1cc2nccc(Oc3ccc(NC(=O)Nc4ccc(F)cc4F)c(F)c3)c2cc1OC  ΔTm (thermal stability; DSF; 10 µM): 5 to 10 °C
CCc1ccccc1C(=O)Nc1n[nH]c2c(C)c(F)c(C3C(C#N)=C(C)N(C)C(C)=C3C#N)cc12  remaining binding (cell-free assay; competition with immobilised ligand; 1 µM): 84%
Cc1sc(C(=O)NC2COC2)cc1-n1cc(NC(=O)Nc2c(F)cccc2Cl)cn1  remaining activity (enzyme activity; inhibitor; 10 µM): 98.4%
Cc1cc(-n2nc(Cc3cc(F)cc(C(F)(F)F)c3)nc2C)ccc1C(N)=O  remaining binding (cell-free assay; competition with immobilised ligand; 1 µM): 86%
C[S+]([O-])c1ccc(-c2nc(-c3ccncc3)c(-c3ccc(F)cc3)[nH]2)cc1 (stereo not shown)  remaining signal (cell-free assay; 0.5 µM): 101%
O=C(NCc1ncc(C(F)(F)F)cc1Cl)c1ccc2c(c1)C1(CCS(=O)(=O)CC1)[C@H](C1CC1)N2S(=O)(=O)c1ccc(F)cc1  remaining binding (cell-free assay; competition with immobilised ligand; 1 µM): 100%
CC/C(=N\NC(=O)NCc1cccc(O)c1)c1ccc(O)c(C)c1O  inhibition (enzyme activity; inhibitor; 0.1 µM): 0.7%
